In ChEMBL document CHEMBL2046406 (J Med Chem, 2012):
Activity calls are given as the source filed them. The calls are words filed in the database; no cut-off is given here.

What was measured:
[1] = molecular target: T1, Kappa-type opioid receptor (Homo sapiens, UniProt P41145); assay: biochemical; type: cell-based, CHO
[2] = species: Homo sapiens; assay: Selectivity index, ratio of inhibition of human delta opioid receptor to inhibition of human kappa opioid receptor
[3] = species: Homo sapiens; assay: Selectivity index, ratio of inhibition of human kappa opioid receptor to inhibition of human mu opioid receptor
[4] = molecular target: T2, Mu-type opioid receptor (Homo sapiens, UniProt P35372); assay: biochemical; type: cell-based, CHO
[5] = molecular target: T3, Delta-type opioid receptor (Homo sapiens, UniProt P41143); assay: Displacement of [3H]-naltrindole from human delta opioid receptor expressed in CHO cells after 3 hrs by scintillation counting; type: cell-based
In short: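 CHO membranes expressing human KOR or DOR incubated with radioligand and 12 compound concentrations in 1 mL 50 mM Tris-HCl, pH 7.5, at 25 °C. […] Nonspecific binding with 10 μM naloxone. Three experiments in triplicate.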

[6] = molecular target: T2, Mu-type opioid receptor; assay: Antagonist activity at human mu opioid receptor expressed in CHO cells assessed as inhibition of DAMGO-induced […]GTPgammaS binding after 60 mins by scintillation counting; type: functional, cell-based
[7] = molecular target: T1, Kappa-type opioid receptor; assay: Antagonist activity at human kappa opioid receptor expressed in CHO cells assessed as inhibition of U50488-induced […]GTPgammaS binding after 60 mins by scintillation counting; type: functional, cell-based
In short: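 κ antagonism: hKOR-CHO membranes incubated with compound plus 100 nM U50,488.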

[8] = molecular target: T2, Mu-type opioid receptor; assay: Antagonist activity at human mu opioid receptor expressed in CHO cells assessed as inhibition of DAMGO-induced […]GTPgammaS binding after 60 mins by scintillation counting relative to control; type: functional, cell-based
[9] = molecular target: T1, Kappa-type opioid receptor; assay: Agonist activity at human kappa opioid receptor expressed in CHO cells assessed as stimulation of […]GTPgammaS binding after 60 mins by scintillation counting relative to control; type: functional, cell-based
In short: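 Membranes from CHO cells stably expressing human KOR (15 μg protein per tube) or MOR (7.5 μg protein per tube). Nonspecific binding with 10 μM GTPγS. Filtration, then scintillation counting. Triplicate, at least three experiments.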

[10] = molecular target: T1, Kappa-type opioid receptor; assay: Agonist activity at human kappa opioid receptor expressed in CHO cells assessed as stimulation of […]GTPgammaS binding after 60 mins by scintillation counting; type: functional, cell-based
[11] = molecular target: T2, Mu-type opioid receptor; assay: Agonist activity at human mu opioid receptor expressed in CHO cells assessed as stimulation of […]GTPgammaS binding after 60 mins by scintillation counting relative to control; type: functional, cell-based
[12] = species: Homo sapiens; assay: Selectivity index, ratio of inhibition of human delta opioid receptor to inhibition of human mu opioid receptor
[13] = molecular target: T2, Mu-type opioid receptor; assay: Agonist activity at human mu opioid receptor expressed in CHO cells assessed as stimulation of […]GTPgammaS binding after 60 mins by scintillation counting; type: functional, cell-based
[14] = molecular target: T3, Delta-type opioid receptor; assay: Displacement of [3H]-naltrindole from human delta opioid receptor expressed in CHO cells at 10 uM after 3 hrs by scintillation counting; type: cell-based

T2 sequence (P35372 whole entry): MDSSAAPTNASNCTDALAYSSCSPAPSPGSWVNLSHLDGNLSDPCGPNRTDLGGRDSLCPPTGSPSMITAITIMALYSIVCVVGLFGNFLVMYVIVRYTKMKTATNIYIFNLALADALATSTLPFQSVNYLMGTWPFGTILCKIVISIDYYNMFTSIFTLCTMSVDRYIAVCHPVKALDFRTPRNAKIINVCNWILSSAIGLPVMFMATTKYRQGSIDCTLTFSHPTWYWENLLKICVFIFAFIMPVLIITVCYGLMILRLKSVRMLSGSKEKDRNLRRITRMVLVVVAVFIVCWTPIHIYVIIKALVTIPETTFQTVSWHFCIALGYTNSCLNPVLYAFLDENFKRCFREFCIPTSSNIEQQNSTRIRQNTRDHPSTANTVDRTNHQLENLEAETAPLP
T3 sequence (P41143 whole entry): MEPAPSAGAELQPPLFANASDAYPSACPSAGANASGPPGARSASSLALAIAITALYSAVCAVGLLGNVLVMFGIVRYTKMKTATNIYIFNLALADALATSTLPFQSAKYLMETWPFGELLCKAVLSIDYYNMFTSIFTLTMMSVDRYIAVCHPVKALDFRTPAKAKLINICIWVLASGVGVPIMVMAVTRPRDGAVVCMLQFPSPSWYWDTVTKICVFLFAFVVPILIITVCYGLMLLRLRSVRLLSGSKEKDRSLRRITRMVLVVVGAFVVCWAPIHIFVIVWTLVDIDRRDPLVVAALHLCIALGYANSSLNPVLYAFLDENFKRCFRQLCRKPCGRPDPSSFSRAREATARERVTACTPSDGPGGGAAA
T1 sequence (P41145 whole entry): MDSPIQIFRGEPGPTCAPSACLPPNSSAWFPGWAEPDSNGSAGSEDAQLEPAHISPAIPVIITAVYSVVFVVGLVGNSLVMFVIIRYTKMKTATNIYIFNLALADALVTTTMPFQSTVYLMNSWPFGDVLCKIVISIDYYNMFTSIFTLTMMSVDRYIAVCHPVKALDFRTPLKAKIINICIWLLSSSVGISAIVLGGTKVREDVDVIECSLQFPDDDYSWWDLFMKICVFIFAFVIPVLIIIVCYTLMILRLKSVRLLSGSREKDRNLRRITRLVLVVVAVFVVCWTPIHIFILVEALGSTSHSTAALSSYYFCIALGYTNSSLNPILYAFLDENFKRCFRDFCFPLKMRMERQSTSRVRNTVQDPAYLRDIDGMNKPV

SMILES | Ki [1] [nM] | Selectivity ratio [2] | Selectivity ratio [3] | Ki [4] [nM] | Ki [5] [nM] | IC50 ([6]; read-out: IC50) [nM] | Activity [7] | Imax [8] | Emax [9] [%] | EC50 [10] [nM] | Emax [11] [%] | Selectivity ratio [12] | EC50 [13] [nM] | inhibition [14] [%] | IC50 ([6]; cho)
CN(Cc1cccc(O)c1)c1ccc2c(c1)[C@@]13CCCC[C@H]1[C@@H](C2)N(CC1CCC1)CC3 | 23 | 10 | 10 | 17 | 170 | – | – | – | – | – | – | – | – | – | –
Oc1ccc(CNc2ccc3c(c2)[C@@]24CCCC[C@H]2[C@@H](C3)N(CC2CC2)CC4)cc1 | 0.27 | 44 | 44 | 0.28 | 13 | 7.6 | inactive | 80% | 100 | 1.8 | 19 | – | – | – | –
C[C@@H](NC(=O)[C@@H](N)Cc1ccc(O)cc1)C(=O)NCC(=O)N(C)[C@@H](Cc1ccccc1)C(=O)NCCO | – | – | – | – | – | – | – | inactive | – | – | – | – | – | – | –
Clc1ccc(CNc2ccc3c(c2)[C@@]24CCCC[C@H]2[C@@H](C3)N(CC2CCC2)CC4)cc1 | 4.5 | – | 59 | 1.7 | 100 | – | – | – | – | – | – | 3 | – | – | –
c1cc2c(cc1CNc1ccc3c(c1)[C@@]14CCCC[C@H]1[C@@H](C3)N(CC1CC1)CC4)OCO2 | 0.53 | – | 120 | 0.17 | 20 | 0.21 | inactive | 72% | 120 | 0.077 | 18 | 3 | – | – | –
COc1ccc(CNc2ccc3c(c2)[C@@]24CCCC[C@H]2[C@@H](C3)N(CC2CCC2)CC4)cc1 | 4.5 | – | 300 | 0.86 | 260 | 150 | inactive | 55% | 120 | 50 | 34 | 5 | 7.8 | – | –
CN(Cc1ccc(Cl)cc1)c1ccc2c(c1)[C@@]13CCCC[C@H]1[C@@H](C2)N(CC1CCC1)CC3 | 27 | 28 | 28 | 26 | 730 | – | – | – | – | – | – | – | – | – | –
COc1ccccc1CNc1ccc2c(c1)[C@@]13CCCC[C@H]1[C@@H](C2)N(CC1CCC1)CC3 | 2.2 | 28 | 28 | 2.7 | 61 | – | – | – | – | – | – | – | – | – | –
COc1cccc(CNc2ccc3c(c2)[C@@]24CCCC[C@H]2[C@@H](C3)N(CC2CCC2)CC4)c1 | 3.5 | – | 220 | 0.69 | 150 | 80 | inactive | 66% | 120 | 39 | 39 | 5 | 3.8 | – | –
COc1ccccc1CNc1ccc2c3c1O[C@H]1[C@@H](O)C=C[C@H]4[C@@H](C2)N(C)CC[C@@]341 | 220 | – | – | – | – | – | – | inactive | – | – | – | – | – | 22 | Not Active
Oc1ccc(CNc2ccc3c(c2)[C@@]24CCCC[C@H]2[C@@H](C3)N(CC2CCC2)CC4)cc1 | 2.3 | – | 340 | 0.35 | 120 | 75 | inactive | 56% | 130 | 38 | 38 | 7 | 3.6 | – | –
CN(Cc1ccc(O)cc1)c1ccc2c(c1)[C@@]13CCCC[C@H]1[C@@H](C2)N(CC1CCC1)CC3 | 4.1 | 170 | 170 | 3.2 | 530 | – | – | – | – | – | – | – | – | – | –
COc1ccc2c3c1O[C@H]1C(=O)CC[C@H]4[C@@H](C2)N(C)CC[C@]314 | – | – | – | – | – | – | – | – | – | – | – | – | – | 37 | –
CN1CC[C@]23c4c5ccc(NCc6ccc(O)cc6)c4O[C@H]2[C@@H](O)C=C[C@H]3[C@H]1C5 | 560 | – | 230 | 44 | – | – | – | – | – | – | – | 13 | – | 19 | –
Oc1cccc(CNc2ccc3c(c2)[C@@]24CCCC[C@H]2[C@@H](C3)N(CC2CCC2)CC4)c1 | 1.9 | – | 720 | 0.32 | 230 | 4.8 | – | 74% | – | – | 30 | 6 | – | – | –
COc1ccc(CNc2ccc3c(c2)[C@@]24CCCC[C@H]2[C@@H](C3)N(CC2CC2)CC4)cc1 | – | – | 65 | – | – | 10 | inactive | 67% | 130 | 5.3 | 30 | 2 | 6.8 | – | –
c1ccc(CNc2ccc3c(c2)[C@@]24CCCC[C@H]2[C@@H](C3)N(CC2CCC2)CC4)cc1 | – | – | 76 | – | – | – | – | – | – | – | – | 2 | – | – | –
c1ccc(CNc2ccc3c(c2)[C@@]24CCCC[C@H]2[C@@H](C3)N(CC2CC2)CC4)cc1 | – | 112 | 112 | – | – | – | – | – | – | – | – | – | – | – | –
COc1ccccc1CNc1ccc2c(c1)[C@@]13CCCC[C@H]1[C@@H](C2)N(CC1CC1)CC3 | 1.3 | 130 | 130 | 1.2 | 160 | – | – | – | – | – | – | – | – | – | –
CN1CC[C@]23CCCC[C@H]2[C@H]1Cc1ccc(NCc2cccc(O)c2)cc13 | 10 | – | – | 0.42 | 720 | – | inactive | – | 140 | 230 | – | – | 6.5 | – | Not Active
COc1cccc(CNc2ccc3c4c2O[C@H]2[C@@H](O)C=C[C@H]5[C@@H](C3)N(C)CC[C@@]452)c1 | 500 | – | – | – | – | – | – | – | – | – | – | – | – | 33 | –
COc1cccc(CNc2ccc3c(c2)[C@@]24CCCC[C@H]2[C@@H](C3)N(CC2CC2)CC4)c1 | 1.5 | – | 220 | 0.51 | 110 | 2 | inactive | 77% | 130 | 0.43 | 23 | 3 | – | – | –
Oc1ccccc1CNc1ccc2c(c1)[C@@]13CCCC[C@H]1[C@@H](C2)N(CC1CCC1)CC3 | 1.7 | 65 | 65 | 1.7 | 110 | 810 | inactive | 32% | 130 | 47 | 49 | – | 38 | – | –
CN1CC[C@]23c4c5ccc(NCc6ccccc6O)c4O[C@H]2[C@@H](O)C=C[C@H]3[C@H]1C5 | 370 | – | – | – | – | – | – | – | – | – | – | – | – | 27 | –
COc1cccc(CN(C)c2ccc3c(c2)[C@@]24CCCC[C@H]2[C@@H](C3)N(CC2CCC2)CC4)c1 | 25 | – | 27 | 13 | 350 | – | – | – | – | – | – | 2 | – | – | –
c1cc2c(cc1CNc1ccc3c(c1)[C@@]14CCCC[C@H]1[C@@H](C3)N(CC1CCC1)CC4)OCO2 | 1.1 | – | 160 | 0.34 | 53 | 94 | inactive | 60% | 130 | 27 | 39 | 3 | 3.6 | – | –
Oc1cccc(CNc2ccc3c(c2)[C@@]24CCCC[C@H]2[C@@H](C3)N(CC2CC2)CC4)c1 | 0.36 | – | 260 | 0.16 | 41 | 3.5 | inactive | 79% | 98 | 3.9 | 27 | 2 | – | – | –
COc1ccc(CN(C)c2ccc3c(c2)[C@@]24CCCC[C@H]2[C@@H](C3)N(CC2CCC2)CC4)cc1 | 8.5 | 34 | 34 | 9.5 | 290 | – | – | – | – | – | – | – | – | – | –
O=[N+]([O-])c1cccc(CNc2ccc3c(c2)[C@@]24CCCC[C@H]2[C@@H](C3)N(CC2CCC2)CC4)c1 | 1.1 | – | 350 | 0.43 | 150 | 6.8 | inactive | 49% | 140 | 0.79 | 70 | 3 | 1.1 | – | –
COc1ccccc1CN(C)c1ccc2c(c1)[C@@]13CCCC[C@H]1[C@@H](C2)N(CC1CCC1)CC3 | 19 | 14 | 14 | 14 | 190 | – | – | – | – | – | – | – | – | – | –
